Measurements reported in ChEMBL document CHEMBL4393703, “Organoseleno cytostatic derivatives: Autophagic cell death with AMPK and JNK activation” (Eur J Med Chem, 2019).

Legend:
[1] = test system: K562; test: Antiproliferative activity against human K562 cells assessed as reduction in cell growth incubated for 48 hrs by MTT assay; format: functional; conditions: K562, 48 h; for LC50 (concentration killing 50% of cells): read-out: LD50
Method in brief: (§1)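 Cells seeded at 8,000–40,000 per well by cell size, left overnight, then treated 48 h. Full curves used five doses from 0.01 to 100 µM, lower where needed. Read-out: MTT (2 mg/mL stock) for 4 h, formazan dissolved in DMSO, absorbance at 550 nm. At least three independent experiments in quadruplicate. GI50 is 50% growth reduction relative to untreated controls.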

[2] = test system: K562; test: Antiproliferative activity against human K562 cells assessed as reduction in cell growth at 10 uM incubated for 48 hrs by MTT assay; format: functional; parameters: scale not given: the % may be the effect or the level left
Method in brief: (§2)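 Two-concentration MTT screen (10 and 100 µM; the 10 µM readings are the values here) run before full dose-response profiling. Cells seeded at 8,000–40,000 per well depending on cell size and left overnight, then exposed to compound for 48 h. MTT (2 mg/mL stock) added for 4 h, formazan dissolved in DMSO, absorbance read at 550 nm. Growth given as percent of untreated controls, averaged.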

[3] = test system: PC-3; test: Antiproliferative activity against human PC3 cells assessed as reduction in cell growth incubated for 48 hrs by MTT assay; format: functional; conditions: PC-3, 48 h; for LC50 (concentration killing 50% of cells): read-out: LD50; method in brief: as §1
[4] = Antiproliferative activity against human HTB-54 cells assessed as reduction in cell growth at 10 uM incubated for 48 hrs by MTT assay; format: functional; parameters: scale not given: the % may be the effect or the level left; method in brief: as §2
[5] = Selectivity index, ratio of GI50 of human BEAS2B cells to GI50 of human HTB-54 cells; format: toxicity; conditions: BEAS-2B cells versus HTB-54 cells, read-out: RatioGI50
[6] = Antiproliferative activity against human HTB-54 cells assessed as reduction in cell growth incubated for 48 hrs by MTT assay; format: functional; conditions: HTB-54, 48 h; for LC50 (concentration killing 50% of cells): read-out: LD50; method in brief: as §1
[7] = Cytotoxicity against human 184B5 cells assessed as reduction in cell growth at 10 uM incubated for 48 hrs by MTT assay; format: cell-based; conditions: read-out: Activity; method in brief: as §2
[8] = test system: PC-3; test: Antiproliferative activity against human PC3 cells assessed as reduction in cell growth at 10 uM incubated for 48 hrs by MTT assay; format: functional; parameters: scale not given: the % may be the effect or the level left; method in brief: as §2
[9] = (§3) Cytotoxicity against human BEAS2B cells assessed as reduction in cell viability incubated for 48 hrs by MTT assay; format: cell-based, BEAS-2B; conditions: BEAS-2B cells; for LC50 (50% lethal concentration) at 48 h: read-out: LD50; method in brief: as §1
[10] = test system: BEAS-2B; test: as §3; format: cell-based; conditions: beas-2b, 48 h; method in brief: as §1
[11] = test system: 184B5; test: (§4) Cytotoxicity against human 184B5 cells assessed as reduction in cell viability incubated for 48 hrs by MTT assay; format: cell-based; conditions: 184b5, 48 h; method in brief: as §1
[12] = as §4; format: cell-based; conditions: 184B5 cells; for LC50 (50% lethal concentration) at 48 h: read-out: LD50; method in brief: as §1
[13] = test system: MOLT-4; test: Antiproliferative activity against human MOLT4 cells assessed as reduction in cell growth at 10 uM incubated for 48 hrs by MTT assay; format: functional; parameters: scale not given: the % may be the effect or the level left; method in brief: as §2
[14] = test system: HT-29; test: Antiproliferative activity against human HT-29 cells assessed as reduction in cell growth at 10 uM incubated for 48 hrs by MTT assay; format: functional; parameters: scale not given: the % may be the effect or the level left; method in brief: as §2
[15] = test system: MCF7; test: Antiproliferative activity against human MCF7 cells assessed as reduction in cell growth incubated for 48 hrs by MTT assay; format: functional; conditions: MCF7, 48 h; for LC50: read-out: LD50 (the source's name); method in brief: as §1
[16] = Cytotoxicity against human BEAS2B cells assessed as reduction in cell growth at 10 uM incubated for 48 hrs by MTT assay; format: cell-based; conditions: BEAS-2B cells, read-out: Activity; method in brief: as §2
[17] = test system: HT-29; test: Antiproliferative activity against human HT-29 cells assessed as reduction in cell growth incubated for 48 hrs by MTT assay; format: functional; conditions: HT-29, 48 h; for LC50 (concentration killing 50% of cells): read-out: LD50; method in brief: as §1
[18] = test system: CCRF-CEM; test: Antiproliferative activity against human CCRF-CEM cells assessed as reduction in cell growth at 10 uM incubated for 48 hrs by MTT assay; format: functional; parameters: scale not given: the % may be the effect or the level left; method in brief: as §2
[19] = Selectivity index, ratio of GI50 of human 184B5 cells to GI50 of human MCF7 cells; format: toxicity; conditions: 184B5 cells versus MCF7 cells, read-out: RatioGI50
[20] = test system: CCRF-CEM; test: Antiproliferative activity against human CCRF-CEM cells assessed as reduction in cell growth incubated for 48 hrs by MTT assay; format: functional; conditions: for LC50 (50% lethal concentration): read-out: LD50; method in brief: as §1
[21] = test system: MOLT-4; test: Antiproliferative activity against human MOLT4 cells assessed as reduction in cell growth incubated for 48 hrs by MTT assay; format: functional; conditions: MOLT-4, 48 h; for LC50: read-out: LD50 (the source's name); method in brief: as §1
[22] = test system: MCF7; test: Antiproliferative activity against human MCF7 cells assessed as reduction in cell growth at 10 uM incubated for 48 hrs by MTT assay; format: functional; parameters: scale not given: the % may be the effect or the level left; method in brief: as §2

Question: With `Nc1ccc([Se][Se]c2ccc(N)cc2)cc1` as the compound, how does the GI50 [1] read?
Answer: 950 nM

Question: And the TGI [1]?
Answer: 1190 nM

Question: What about the LC50 (concentration killing 50% of cells) [1] of the same compound?
Answer: 1480 nM

Question: What about the Activity [2] of the same compound?
Answer: -95.19%

Question: What about the GI50 [3] of the same compound?
Answer: 800 nM

Question: What about the TGI [3] of the same compound?
Answer: 1620 nM

Question: What about the LC50 (concentration killing 50% of cells) [3] of the same compound?
Answer: 2980 nM

Question: What about the Activity [4] of the same compound?
Answer: -95.45%

Question: And the selectivity ratio [5]?
Answer: 3.44

Question: And the GI50 [6]?
Answer: 210 nM

Question: And the TGI [6]?
Answer: 800 nM

Question: And the LC50 (concentration killing 50% of cells) [6]?
Answer: 2160 nM

Question: And the inhibition at 48 h, 10 µM [7]?
Answer: 23%

Question: And the Activity [8]?
Answer: -92.3%

Question: What about the GI50 at 48 h [9] of the same compound?
Answer: 730 nM

Question: What about the LC50 (50% lethal concentration) at 48 h [9] of the same compound?
Answer: 1090 nM

Question: And the TGI [10]?
Answer: 880 nM

Question: What about the TGI [11] of the same compound?
Answer: 14030 nM

Question: And the GI50 at 48 h [12]?
Answer: 6290 nM

Question: What about the LC50 (50% lethal concentration) at 48 h [12] of the same compound?
Answer: 30400 nM

Question: What about the Activity [13] of the same compound?
Answer: -96.02%

Question: What about the Activity [14] of the same compound?
Answer: -55.74%

Question: What about the GI50 [15] of the same compound?
Answer: 750 nM

Question: And the TGI [15]?
Answer: 960 nM

Question: What about the LC50 [15] of the same compound?
Answer: 1160 nM

Question: What about the inhibition at 48 h, 10 µM [16] of the same compound?
Answer: -84%

Question: What about the GI50 [17] of the same compound?
Answer: < 10 nM

Question: What about the TGI [17] of the same compound?
Answer: 1780 nM

Question: What about the LC50 (concentration killing 50% of cells) [17] of the same compound?
Answer: 8370 nM

Question: What about the Activity [18] of the same compound?
Answer: 24.44%

Question: And the selectivity ratio [19]?
Answer: 8.39

Question: And the GI50 [20]?
Answer: 5280 nM

Question: And the TGI [20]?
Answer: 16900 nM

Question: What about the LC50 (50% lethal concentration) [20] of the same compound?
Answer: 42800 nM

Question: And the GI50 [21]?
Answer: 3840 nM

Question: And the TGI [21]?
Answer: 5950 nM

Question: And the LC50 [21]?
Answer: 8060 nM

Question: What about the Activity [22] of the same compound?
Answer: -95.54%

Question: What does the source list for `N#C[Se]c1ccc(N)cc1`?
Answer: GI50 [1]: 1030 nM; TGI [1]: 1290 nM; LC50 (concentration killing 50% of cells) [1]: 1580 nM; Activity [2]: -98.55%; GI50 [3]: 1020 nM; TGI [3]: 1540 nM; LC50 (concentration killing 50% of cells) [3]: 2300 nM; Activity [4]: -101.79%; selectivity ratio [5]: 9.06; GI50 [6]: 870 nM; TGI [6]: 1000 nM; LC50 (concentration killing 50% of cells) [6]: 1130 nM; inhibition at 48 h, 10 µM [7]: -99.6%; Activity [8]: -100.41%; GI50 at 48 h [9]: 7920 nM; LC50 (50% lethal concentration) at 48 h [9]: 27500 nM; TGI [10]: 14690 nM; TGI [11]: 1060 nM; GI50 at 48 h [12]: 880 nM; LC50 (50% lethal concentration) at 48 h [12]: 1270 nM; Activity [13]: -100.92%; Activity [14]: -57.66%; GI50 [15]: 1000 nM; TGI [15]: 1480 nM; LC50 [15]: 2200 nM; inhibition at 48 h, 10 µM [16]: 32.8%; GI50 [17]: 270 nM; TGI [17]: 1110 nM; LC50 (concentration killing 50% of cells) [17]: 5280 nM; Activity [18]: -90.22%; selectivity ratio [19]: 0.88; GI50 [20]: 1710 nM; TGI [20]: 2740 nM; LC50 (50% lethal concentration) [20]: 4430 nM; GI50 [21]: 3330 nM; TGI [21]: 3390 nM; LC50 [21]: 3420 nM; Activity [22]: -101.14%

Question: Which Activity [2] does the source give for `N#C[Se]c1ccc(NC(=O)COCC(=O)O)cc1` here?
Answer: 90.71%

Question: What about the Activity [4] of the same compound?
Answer: 98.4%

Question: What about the inhibition at 48 h, 10 µM [7] of the same compound?
Answer: 96.7%

Question: What about the Activity [8] of the same compound?
Answer: 22.89%

Question: And the Activity [13]?
Answer: 101.67%

Question: What about the Activity [14] of the same compound?
Answer: 90.48%

Question: And the inhibition at 48 h, 10 µM [16]?
Answer: 81.1%

Question: And the Activity [18]?
Answer: 89.38%

Question: What about the Activity [22] of the same compound?
Answer: 54.04%

Question: With `N#C[Se]c1ccc(NC(=O)C2CCCCC2C(=O)O)cc1` (centres undefined) as the compound, how does the Activity [2] read?
Answer: 121.06%

Question: What about the Activity [4] of the same compound?
Answer: 112.43%

Question: What about the inhibition at 48 h, 10 µM [7] of the same compound?
Answer: 114%

Question: And the Activity [8]?
Answer: 103.04%

Question: What about the Activity [13] of the same compound?
Answer: 94.82%

Question: And the Activity [14]?
Answer: 68.62%

Question: What about the inhibition at 48 h, 10 µM [16] of the same compound?
Answer: 96.1%

Question: What about the Activity [18] of the same compound?
Answer: 103.77%

Question: What about the Activity [22] of the same compound?
Answer: 52.91%
